The source of these data is ChEMBL document CHEMBL4145487, “A focused fragment library targeting the antibiotic resistance enzyme - Oxacillinase-48: Synthesis, structural evaluation and inhibitor design” (Eur J Med Chem, 2018).

The nature of experiment [1]: Inhibition of bacterial beta-lactamase OXA-48 expressed in Escherichia coli strain BL21Star(DE3)pRARE using nitrocefin as substrate. Set-up: species or system Bacteria. In outline: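 OXA-48 carried its native signal peptide and was purified from the periplasm. The assay ran at 25 °C in 100 mM sodium phosphate pH 7.0 with 50 mM NaHCO3 and 0.2 mg/mL BSA, against 25 μM nitrocefin. Velocities were taken from the linear range. IC50 came from a nonlinear fit of response versus log inhibitor concentration, with bottom and top fixed from controls.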

Experiment [2] is described as follows: Binding affinity to bacterial His-tagged beta-lactamase OXA-48 expressed in Escherichia coli strain BL21Star(DE3)pRARE by surface plasmon resonance assay. On the set-up: species or system Bacteria. In outline: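 His-tagged OXA-48 amine-coupled to a CM5 chip to around 5000 RU (enzyme at 25 μg/mL in 10 mM MES pH 5.5). Ten dilutions from 400 μM to 10.5 μM were injected for 30 s with 60 s dissociation (300 s for kinetic binders). Sensorgrams were double-referenced. Kd came from a steady-state model with Rmax fixed via a positive control.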
For orientation: In SPR one partner is held on a chip, and binding of the other changes the refractive index at the surface.

In general, IC50 refers to the concentration at which inhibition is half-maximal. High values mean weaker potency in that assay, low ones greater potency in that assay. One may read the pIC50 as the negative decadic logarithm of the IC50, by convention in mol/L. The low end stands for a large IC50, the high end for a small IC50. In general, Kd refers to the free concentration of one partner at which half of the binding sites on the other are occupied at equilibrium, for simple one-to-one binding.

For `O=C(O)c1cccc(-c2ccc(F)cc2)c1`, in experiment [1], the midpoint of inhibition, the IC50, lay at 360 µM and the negative logarithm of the IC50 (pIC50) is listed as 3.45. This compound showed a Kd in experiment [2] of 312 µM.
For `O=C(O)c1cccc(-c2ccccc2F)c1` the same measures were 130 µM, 3.89 and 170 µM.
For `Nc1ccc(-c2cccc(C(=O)O)c2)cc1` the same measures were 330 µM, 3.48 and 330 µM.
Taken in the same sequence, the figures for `COc1ccc(-c2cccc(C(=O)O)c2)cc1` were 150 µM, 3.82 and 250 µM.
Turning to `O=C(O)c1cccc(-c2ccc(O)cc2)c1`, in experiment [1], the half-inhibitory concentration (IC50) turned out to be 470 µM and the pIC50 is 3.33. In experiment [2], this compound showed a Kd of 170 µM.
For `NC(=O)c1ccc(-c2cccc(C(=O)O)c2)cc1` the same measures were 180 µM, 3.73 and 200 to 350 µM.
Consider `O=C(O)c1cccc(-c2ccc3ccccc3c2)c1`, for which, in experiment [1], the 50% inhibitory concentration (IC50) was 110 µM and the pIC50 is reported as 3.98. Besides, the Kd in experiment [2] is 400 µM.
Taken in the same sequence, the figures for `CS(=O)(=O)NCc1cccc(-c2cccc(C(=O)O)c2)c1` were 110 µM, 3.96 and 110 µM.
For `CS(=O)(=O)c1cccc(-c2cccc(C(=O)O)c2)c1` the same measures were 120 µM, 3.91 and 150 µM.
Turning to `COc1cccc(-c2cccc(C(=O)O)c2)c1`, in experiment [1], the IC50 is 360 µM and the pIC50 was found to be 3.44. The compound further came in with a Kd in experiment [2] of 226 µM.
For `O=C(O)c1cc(-c2ccc3ncccc3c2)cc(-c2ccc3ncccc3c2)c1` the same measures were 110 µM, 3.94 and 70 µM.
Taken in the same sequence, the figures for `NC(=O)c1cccc(-c2cccc(C(=O)O)c2)c1` were 260 µM, 3.58 and 220 µM.
For `Cn1cccc1-c1cccc(C(=O)O)c1` the same measures were 500 µM, 3.3 and 590 µM.
In experiment [1], `Cc1ccccc1-c1cccc(C(=O)O)c1` yielded an IC50 of 90 µM and a negative logarithm of the IC50 (pIC50) of 4.05. For the same compound, binding in experiment [2] was put at a Kd of 170 µM.
For `O=C(O)c1cccc(-c2cccc(-c3nnn[nH]3)c2)c1` the same measures were 60 µM, 4.24 and 70 µM.
For `CS(=O)(=O)NCCc1cccc(-c2cccc(C(=O)O)c2)c1` the same measures were 370 µM, 3.43 and 200 µM.
Taken in the same sequence, the figures for `COC(=O)c1cccc(-c2cccc(C(=O)O)c2)c1` were 260 µM, 3.59 and 144 µM.
For `NCc1ccc(-c2cccc(C(=O)O)c2)cc1`, in experiment [1], the IC50 was determined as 1400 µM and the pIC50 was determined as 2.85. Also, binding in experiment [2] was characterised by a dissociation constant (Kd) of 550 µM.
As for `COC(=O)c1ccccc1-c1cccc(C(=O)O)c1`, in experiment [1], half-maximal inhibition (IC50) required 210 µM and the pIC50 is on record as 3.69. In addition, the Kd in experiment [2] is 200 µM.
Taken in the same sequence, the figures for `CC(=O)Nc1cccc(-c2cc(C(=O)O)cc(-c3cccc(NC(C)=O)c3)c2)c1` were 2.9 µM, 5.53 and 20 to 30 µM.
Taken in the same sequence, the figures for `CS(=O)(=O)Nc1ccc(-c2cccc(C(=O)O)c2)cc1` were 370 µM, 3.43 and 100 µM.
For `CC(=O)Nc1cccc(-c2cc(C(=O)O)cc(-c3ccncc3)c2)c1` the same measures were 100 µM, 3.99 and 70 µM.
In experiment [1], `O=C(O)c1cccc(-c2ccccc2O)c1` registered an IC50 of 50 µM and a pIC50 of 4.3. In addition, in experiment [2], binding was characterised by a dissociation constant (Kd) of 175 µM.
For `CC(=O)OCc1cccc(-c2cccc(C(=O)O)c2)c1` the same measures were 250 µM, 3.6 and 140 to 181 µM.
In experiment [1], `CC(=O)Nc1ccc(-c2cccc(C(=O)O)c2)cc1` showed a half-inhibitory concentration (IC50) of 450 µM and a negative-log IC50 (pIC50) of 3.35. For the same compound, binding in experiment [2] was characterised by a dissociation constant (Kd) of 290 µM.
Taken in the same sequence, the figures for `O=C(O)c1cccc(-c2ccc3cccnc3c2)c1` were 240 µM, 3.61 and 160 µM.
For `NCCc1ccc(-c2cccc(C(=O)O)c2)cc1` the same measures were 1000 µM, 2.98 and 970 µM.
With `O=C(O)c1cccc(-c2cccc(F)c2)c1`, in experiment [1], the IC50 was 130 µM and the pIC50 is listed as 3.88. In addition, the Kd in experiment [2] is 240 µM.
Consider `CS(=O)(=O)NCc1ccc(-c2cccc(C(=O)O)c2)cc1`, for which, in experiment [1], half-maximal inhibition (IC50) required 450 µM and the negative-log IC50 (pIC50) is 3.35. The same compound displayed a dissociation constant (Kd) in experiment [2] of 240 µM.
Taken in the same sequence, the figures for `O=C(O)c1cccc(-c2ccc3[nH]ccc3c2)c1` were 310 µM, 3.51 and 400 µM.
In experiment [1], `COc1ccccc1-c1cccc(C(=O)O)c1` displayed a half-inhibitory concentration (IC50) of 250 µM and a pIC50 of 3.6. Moreover, the dissociation constant Kd in experiment [2] came to 123 µM.
Taken in the same sequence, the figures for `CC(=O)Nc1ccc(-c2cc(C(=O)O)cc(-c3ccc(NC(C)=O)cc3)c2)cc1` were 48 µM, 4.32 and 70 µM.
Taken in the same sequence, the figures for `CC(=O)NCCc1cccc(-c2cccc(C(=O)O)c2)c1` were 230 µM, 3.64 and 170 µM.
In experiment [1], `Nc1ccc(-c2cccc(C(=O)O)c2)cn1` gave an IC50 of 170 µM and a pIC50 of 3.76. The dissociation constant (Kd) in experiment [2] stood at 130 µM.
For `O=C(O)c1cccc(-c2ccc(-c3nnn[nH]3)cc2)c1` the same measures were 36 µM, 4.48 and 70 µM.
For `CS(=O)(=O)c1ccc(-c2cccc(C(=O)O)c2)cc1` the same measures were 380 µM, 3.42 and 361 µM.
Taken in the same sequence, the figures for `Cc1cccc(-c2cccc(C(=O)O)c2)c1` were 170 µM, 3.78 and 300 µM.
As for `CC(=O)Nc1cccc(-c2cccc(C(=O)O)c2)c1`, in experiment [1], the half-maximal inhibitory concentration (IC50) came out at 35 µM and the pIC50 came out at 4.45. Also, in experiment [2], the equilibrium dissociation constant (Kd) was found to be 100 µM.
For `NCc1cccc(-c2cccc(C(=O)O)c2)c1`, in experiment [1], the IC50 stood at 600 µM and the negative logarithm of the IC50 (pIC50) came out at 3.22. The dissociation constant Kd in experiment [2] amounted to 800 µM.
For the compound `O=C(O)c1cccc(-c2ccccn2)c1`, in experiment [1], the half-maximal inhibitory concentration (IC50) was found to be 35 µM and the negative logarithm of the IC50 (pIC50) is listed as 4.46. In experiment [2], this compound gave a Kd of 159 µM.
Taken in the same sequence, the figures for `O=C(O)c1cccc(-c2cccc(CO)c2)c1` were 900 µM, 3.04 and 230 µM.
For `Cc1nc(N)ncc1-c1cccc(C(=O)O)c1` the same measures were 350 µM, 3.46 and 113 µM.
Taken in the same sequence, the figures for `O=C(O)c1cccc(-c2cnc(-n3ccnc3)nc2)c1` were 1300 µM, 2.89 and 1000 to 1160 µM.
On to `CN(C)c1ccc(-c2cccc(C(=O)O)c2)cc1`, for which, in experiment [1], inhibition was half-maximal at 390 µM (IC50) and the pIC50 came to 3.41. Moreover, binding in experiment [2] was put at a Kd of 220 µM.
For `O=C(O)c1cccc(-c2cccc(O)c2)c1`, in experiment [1], the IC50 is 110 µM and the negative-log IC50 (pIC50) is 3.97. In experiment [2], this compound showed a dissociation constant Kd of 110 µM.
With `CC(=O)c1ccc(-c2cccc(C(=O)O)c2)cc1`, in experiment [1], the midpoint of inhibition, the IC50, lay at 380 µM and the negative logarithm of the IC50 (pIC50) was 3.42. Moreover, the Kd in experiment [2] turned out to be 280 µM.
In experiment [1], `CC(=O)NCc1cccc(-c2cccc(C(=O)O)c2)c1` displayed an IC50 of 130 µM and a pIC50 of 3.89. The compound further gave an equilibrium dissociation constant (Kd) in experiment [2] of 130 µM.
In experiment [1], `NCCc1cccc(-c2cccc(C(=O)O)c2)c1` yielded a half-maximal inhibitory concentration (IC50) of 110 µM and a pIC50 of 3.95. In experiment [2], this compound registered a dissociation constant Kd of 300 µM.
For `O=C(O)c1cccc(-c2ccc(NS(=O)(=O)c3ccccc3)cc2)c1` the same measures were 60 µM, 4.25 and 210 µM.
For `CSc1ccc(-c2cccc(C(=O)O)c2)cc1` the same measures were 400 µM, 3.4 and 1000 µM.
For `O=C(O)c1cccc(-c2cncs2)c1` the same measures were 800 µM, 3.09 and 900 µM.
In experiment [1], `CC(=O)Nc1cccc(-c2cc(C(=O)O)cc(-c3ccc4ncccc4c3)c2)c1` registered an IC50 of 2.9 µM and a pIC50 of 5.54. For the same compound, in experiment [2], the Kd lay in the range of 49 to 60 µM.
In experiment [1], `CC(=O)NCCc1ccc(-c2cccc(C(=O)O)c2)cc1` yielded an IC50 of 520 µM and a pIC50 of 3.28. Also, the Kd in experiment [2] stood at 190 µM.
For the compound `O=C(O)c1cccc(-c2cncnc2)c1`, in experiment [1], the concentration for half-maximal inhibition (IC50) is 800 µM and the pIC50 is 3.1. The compound also gave a dissociation constant Kd in experiment [2] of 900 µM.
